Assay results from different studies.
Protocols differ between the studies behind these lines.
Target: Cyclin-dependent kinase 11B (CDK11B, Homo sapiens, UniProt P21127)
Method: competition with immobilised ligand

SMILES | effect on | tested at | remaining binding [%]
Nc1ncc2c(n1)-c1c([nH]c3ccc(C#CC4CC4)cc13)CCCC2 | binding | 1 µM | 91
c1cnn2ncc(-c3ccnc(N4CCC45COC5)n3)c2c1 | binding | 1 µM | 91
CCN1CCN(Cc2ccc(C(=O)Nc3ccc(C)c(Oc4ccc5c(c4)CC(=O)N5)c3)cc2C(F)(F)F)CC1 | binding | 1 µM | 100
CN(C)c1nccc(-c2cnn3ncccc23)n1 | binding | 1 µM | 100
Cc1cnc(Nc2ccc(C(=O)N3CCC(N4CCCC4)CC3)cc2)nc1-c1cc2ccccc2s1 | binding | 1 µM | 100
CNCc1ccccc1-c1csc([C@H](C)Nc2nc(C)nc3cc(OC)c(OC)cc23)c1 | cell-free assay | 1 µM | 100
O=C(c1ccc(Nc2nccc(-c3cc4ccccc4s3)n2)cc1)N1CCC(N2CCCC2)CC1 | binding | 1 µM | 71
C=CC(=O)N1CCC(C(=O)NCC(=O)N2CCN(c3nc(-c4cnc(N)nc4C(F)F)nc(N4CCOCC4)n3)CC2)CC1 | binding | 1 µM | 100
COc1ccc2cc(OCC3(C(=O)O)CN(C(=O)c4ccc(F)cc4)C3)ccc2c1 | cell-free assay | 1 µM | 100
O=C(Nc1c[nH]nc1C(=O)NC1CCNCC1)c1cc(F)cc(F)c1 | binding | 1 µM | 86
Cc1nc(Cc2cccc(C(F)(F)F)c2)sc1-c1ccc(C(N)=O)nc1 | cell-free assay | 1 µM | 97
N[C@@H]1CCN(c2nccc(-c3cnn4ncccc34)n2)C1 | binding | 1 µM | 100
FC(F)(F)Oc1cccc(-c2cnc3ccc(-c4ccncc4)nn23)c1 | cell-free assay | 5 µM | 100
CN(CCCC(F)(F)F)c1nccc(-c2cnn3ncccc23)n1 | binding | 1 µM | 94
CC1=C(C#N)C(c2ccc3c(c2)c(NC(=O)c2ccccc2C)nn3C)C(C#N)=C(C)N1 | cell-free assay | 1 µM | 100
COc1cnc(Nc2cccc(S(N)(=O)=O)c2)nc1N1CCN(c2ccccc2)C(=O)C1 | binding | 1 µM | 100
C[C@H]1CCN(c2nccc(-c3cnn4ncccc34)n2)C1 | binding | 1 µM | 90
N#CC1(c2ccccn2)CCN(Cc2cc(C(=O)N3CCCC3)c(=O)n3ccccc23)CC1 | cell-free assay | 1 µM | 80
COc1ccnn2ncc(-c3ccnc(N(C)C)n3)c12 | binding | 1 µM | 100
O=C(c1ccc(Nc2ncc(Cl)c(-c3cc4ccccc4s3)n2)cc1)N1CCC(N2CCCC2)CC1 | binding | 1 µM | 80
CSc1cccnc1N1CCN(Cc2nc3ccccc3[nH]2)CC1 | cell-free assay | 1 µM | 100
